Reference: ChEMBL document CHEMBL3046821, “Phospholipase A2 inhibitors synthesized by two entomopathogenic bacteria, Xenorhabdus nematophila and Photorhabdus temperata subsp. temperata” (Appl Environ Microbiol, 2012)
Converted amounts (≈) assume the structure as drawn. The source made the active and inactive calls. No cut-off for these calls is given here. Residues, ends and D or L forms follow the SMILES beside them.

Columns and labels:
[1] = system: Plutella xylostella; experiment: Potentiation of 1000 ppm Bacillus thuringiensis-induced pathogenicity against Plutella xylostella (diamondback moth) fourth-instar larvae at 10000 ppm measured 48 hr post compound treatment; assay type: functional, organism-based
In short: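 P. xylostella larvae fed Chinese cabbage pieces (1 cm2) dipped 5 min in test solutions together with commercial B. thuringiensis subsp. kurstaki, briefly dried in dark. Mortality at 48 h, with dead meaning no coordinated movement on probing; 10 larvae per replicate, three replicates; arcsine-square-root transformed, LSD test.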

[2] = system: Spodoptera exigua; experiment: (§1) Inhibition of PLA2 in hemocytes of Spodoptera exigua fifth-instar larvae using pyrene-labeled phospholipid substrate by spectrofluorometry; assay type: cell-based
In short: (§2)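 PLA2 from fifth-instar S. exigua hemocytes: hemolymph spun 500 × g 10 min, hemocytes sonicated in PBS, 12,500 × g 10 min 4°C supernatant. Enzyme (10 μg) preincubated with 10 μl sample, 25°C, 10 min; pyrene-labeled phosphatidylcholine substrate added with BSA and CaCl2 in PBS pH 7.4; residual activity by fluorescence, ex 348/em 390 nm. Triplicate independent samplings; I50 derived.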

[3] = system: Plutella xylostella; experiment: Insecticidal activity against Plutella xylostella (diamondback moth) fourth-instar larvae fed on cabbage leaves soaked in compound solutions measured 48 hr post compound treatment by leaf-dipping method; assay type: functional
In short: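 Leaf-dip feeding assay: Chinese cabbage pieces (1 cm2) soaked 5 min in test solutions at predetermined concentrations, briefly dried in the dark, then fed to P. xylostella larvae (field-origin colony reared on cabbage at 25 ± 1°C, 16:8 h light:dark). Three replicates of 10 larvae per dose. Mortality scored at 48 h; dead = no coordinated movement when prodded. Dose-mortality curves give LC50.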

[4] = system: Spodoptera exigua; experiment: Inhibition of immune responses in Spodoptera exigua fifth-instar larvae assessed as inhibition of hemocytic nodulation in response to Escherichia coli challenge by stereomicroscopy; assay type: functional, organism-based; settings: read-out: I50
In short: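 Fifth-instar S. exigua injected with E. coli (3.2 × 10^4 cells) mixed with compound in 10 μl; after 8 h at 25°C melanized nodules counted under stereomicroscope at ×50. Three replicates; I50 derived.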

[5] = as §1; assay type: cell-based; settings: read-out: I50; in short: as §2
[6] = system: Phenoloxidase (Spodoptera exigua); experiment: Inhibition of phenoloxidase activity in hemolymph of Spodoptera exigua fifth-instar larvae using DOPA substrate

For CC(=O)/C=C/c1ccccc1 [BUTENONE], the Activity [1] was “Active” and the inhibition [2] was “Dose-dependent effect”.
With CC(=O)N[C@@H](Cc1ccccc1)C(=O)NCC(=O)N[C@H](C(=O)O)C(C)C (Ac-Phe-Gly-Val-OH) the Activity [1] was “Active”, the LC50 [3] was 8350 µg/mL (≈ 23 mM) and the IC50 [4] was 423 µM. The IC50 [5] was 428 µM, the inhibition [2] was “Dose-dependent effect” and the inhibition [6] was “Dose-dependent effect”.
In the case of O=C(O)[C@H](Cc1ccc(O)cc1)NC(=O)[C@@H]1CCCN1 (H-Pro-Tyr-OH), the Activity [1] is reported as “Active”, the LC50 [3] is reported as 7690 µg/mL (≈ 27.6 mM) and the IC50 [4] is reported as 473 µM. The IC50 [5] was 522 µM, the inhibition [2] was “Dose-dependent effect” and the inhibition [6] was “Dose-dependent effect”.
For c1ccc2[nH]ccc2c1 [INDOLE], the Activity [1] was “Active”, the LC50 [3] was 6270 µg/mL (≈ 53.6 mM) and the IC50 [4] was 52.9 µM. The IC50 [5] was 64.9 µM and the inhibition [2] was “Dose-dependent effect”.
For O=C(O)CCc1ccc(O)cc1 [HYDROXYPHENYL PROPIONIC ACID], the Activity [1] was “Active”, the LC50 [3] was 6640 µg/mL (≈ 40 mM) and the IC50 [4] was 58.7 µM. The IC50 [5] was 49.5 µM, the inhibition [2] was “Dose-dependent effect” and the inhibition [6] was “Dose-dependent effect”.
For O=C1N[C@@H](Cc2ccc(O)cc2)C(=O)N2CCC[C@@H]12, the Activity [1] was “Active”, the LC50 [3] was 5950 µg/mL (≈ 22.9 mM) and the IC50 [4] was 37.7 µM. The IC50 [5] was 47.8 µM and the inhibition [2] was “Dose-dependent effect”.
With O=C1Cc2ccccc2N1 [OXINDOLE] the Activity [1] was “Active”, the LC50 [3] was 4830 µg/mL (≈ 36.3 mM) and the IC50 [4] was 32.3 µM. The IC50 [5] was 46.2 µM, the inhibition [2] was “Dose-dependent effect” and the inhibition [6] was “Dose-dependent effect”.
